PglD DTNB – inhibitors of Campylobacter jejuni PglD acetyltransferase; purified PglD enzyme, DTNB colorimetric CoA detection; inhibition, % at 12.5 µM; hit rate 0.098% among 360,000; in the data active means inhibition above about 16%, passing the limit was not always enough
CAL PDZ FP-1 – inhibitors of human CAL PDZ peptide binding | Q9HD26 | purified CAL PDZ, TMR-peptide fluorescence polarization, 1 h | inhibition, % at 24.9 µM | hit rate 0.92% among 300,000;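 active means mean inhibition of at least 30% with at least half of replicates also reaching 30%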
Cneo AK release – Cryptococcus neoformans lysis via adenylate kinase release; C. neoformans lysis, adenylate kinase release luminescence, 4 h; normalised: neutral wells 0, clomiphene wells 100; lysis activity, % at 15 µM; hit rate 0.2% among 360,000; AID 651654;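 active means mean lysis activity across replicates of at least 80%, whatever share of replicates individually reach that level; inactive means mean lysis activity below 80%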
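Test system: log-phase Cryptococcus neoformans yeast cells. Input: 5 × 10^6 yeast cells/mL. Medium: fresh YPD growth medium. Doses: single dose. Incubation: static 4 h at 37 °C with compound, 1 h detection. Measured by: luminescent adenylate kinase detection reagent. Read-out: signal increase indicating cell lysis. Benchmarks: Clomiphene.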
miR-122 sensor – blocks miR-122 activity in Huh7 sensor cells | Huh7 miR-122 Renilla luciferase sensor, 48 h; neutral wells = 0, positive control = 100 | activation (reporter increase), % at 12.5 µM | hit rate 0.3% among 340,000 | AID 602342;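 active means mean replicate activation score at least 90 and every replicate individually at or above 90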;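 further: higher luciferase means less miR-122 activity so hits act as miR-122 inhibitors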
CAL PDZ FP-2 – inhibitors of human CAL PDZ peptide binding; Q9HD26; purified CAL PDZ, TMR-peptide fluorescence polarization, 1 h; inhibition, % at 20 µM; hit rate 0.02% among 330,000;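 active means highest replicate inhibition of at least 40%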
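System: tagged CAL PDZ domain. Schedule: 1 h room-temperature incubation prior to read. Signal: fluorescence polarization (mP). Measure: percent inhibition from loss of millipolarization.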
Each line names hits and unclear results; the compound was inactive in the other large screens. Rows were chosen to be rich in hits. Some 1.1% of all compounds tested hit in one or more screens of this group.

C[C@@H]1CN([C@@H](C)CO)C(=O)c2cccc(NS(=O)(=O)c3ccc(Cl)cc3)c2O[C@H]1CN(C)C(=O)Nc1ccc(F)cc1	none (no result: CAL PDZ FP-1, CAL PDZ FP-2)
COc1ccccc1N1CCN(Cc2cc(=O)c(OCC(=O)NC(C)C)co2)CC1	none
Cc1ccc(C(=O)NCCNc2nc3cc(C)c(C)cc3cc2C)cc1	none
Nc1nnc(SCC(=O)Nc2cc(S(=O)(=O)N3CCOCC3)ccc2N2CCCC2)s1	CAL PDZ FP-1 68
O=C(CCN1CCOCC1)Nc1cc(C(=O)Nc2ccccc2F)ccc1N1CC2CC(C1)c1cccc(=O)n1C2 (stereo unspecified)	CAL PDZ FP-1 69
COc1ccc(S(=O)(=O)N2CCOCC2)cc1NC(=O)CN1CCCCCC1	CAL PDZ FP-1 36 (no result: miR-122 sensor)
O=C(CSc1nc2c(sc3ccccc32)c(=O)n1Cc1ccccc1)NCC1CCCO1 (stereo unspecified)	CAL PDZ FP-2 89 (no result: PglD DTNB, Cneo AK release, miR-122 sensor)
O=C(NC(Cc1ccccc1)C(=O)O)/C(=C/c1ccccc1)NC(=O)c1ccco1 (stereo unspecified)	CAL PDZ FP-1 63
O=C(CSc1nc2ccc(N3CCOCC3)cc2c(=O)n1CCc1ccccc1)NCC1CCCO1 (stereo unspecified)	CAL PDZ FP-1 68 (no result: PglD DTNB, Cneo AK release, miR-122 sensor)
CC(C)NC(=O)COc1coc(CN2CCN(c3ccccc3F)CC2)cc1=O	CAL PDZ FP-1 60
Cc1cccc(NC(=O)C2CCCN(C(=O)Nc3ccc(F)cc3)C2)c1 (stereo unspecified)	CAL PDZ FP-1 44
COc1ccccc1C(=O)NNC(=O)c1ccc(NC(=O)C(C)C)cc1	CAL PDZ FP-1 66 (no result: PglD DTNB, Cneo AK release, miR-122 sensor)
CC(C)CNC(=O)COC(=O)CCC(=O)c1ccc(Cl)cc1	CAL PDZ FP-2 41
COc1ccc(Cl)cc1N(CC(=O)N/N=C/c1ccc(OC(C)C)cc1)S(=O)(=O)c1ccc(C)c([N+](=O)[O-])c1	none (no result: PglD DTNB, Cneo AK release, miR-122 sensor)
O=C(CN1CCCCCCC1)Nc1ccc(Cl)cc1Cl	none (no result: PglD DTNB, Cneo AK release, miR-122 sensor)
O=C(Nc1cccc(F)c1)N1CCCCN2[C@@H](CO)[C@@H](c3ccc(-c4ccncc4)cc3)[C@@H]2C1	none (no result: CAL PDZ FP-1, CAL PDZ FP-2)
O=C(Nc1ccccn1)Nc1ccccc1[N+](=O)[O-]	CAL PDZ FP-1 active (no result: miR-122 sensor, CAL PDZ FP-2)
O=C(CSc1nc(NS(=O)(=O)c2ccccc2)cc(=O)[nH]1)Nc1ccc(F)cc1	PglD DTNB 25
CO[C@@H]1CN(C)C(=O)c2ccc(NS(=O)(=O)c3cn(C)cn3)cc2OC[C@@H](C)N(CC2CC2)C[C@@H]1C	none (no result: CAL PDZ FP-1, miR-122 sensor, CAL PDZ FP-2)
O=C(NNC(=O)C1C2C=CC(C2)C1C(=O)O)c1cc(Cl)ccc1O (stereo unspecified)	none
COc1ccccc1C(=O)NNC(=O)c1ccc(O)cc1	none (no result: CAL PDZ FP-1, CAL PDZ FP-2)
COc1ccccc1C(=O)Nc1cccc2nc(C)ccc12	CAL PDZ FP-1 82
C[C@@H]1CN([C@@H](C)CO)S(=O)(=O)c2ccc(-c3ccccc3)cc2O[C@@H]1CN(C)Cc1ccccc1	none (no result: PglD DTNB, CAL PDZ FP-1, Cneo AK release, CAL PDZ FP-2)
CN(C(=O)c1cccc(NC(=O)c2ccccc2)c1)C1CCCCC1	CAL PDZ FP-1 48
N#C[C@@H]1[C@H](c2ccc(C#CCC3CCCC3)cc2)[C@@H](CO)N1C(=O)CN1CCOCC1	none (no result: CAL PDZ FP-1, miR-122 sensor, CAL PDZ FP-2)
O=C(COC(=O)CN1C(=O)c2ccccc2C1=O)Nc1ccc(S(=O)(=O)N2CCCC2)cc1	CAL PDZ FP-1 35 (no result: CAL PDZ FP-2)
CSc1ccccc1OCc1cc(C(=O)N2CCN(c3ccccc3)CC2C)no1 (stereo unspecified)	CAL PDZ FP-1 69
CC(=O)N1[C@@H](CO)[C@H](c2ccc(-c3ccc(F)cc3)cc2)[C@@H]1CNC(=O)C1CC1	none (no result: CAL PDZ FP-1, CAL PDZ FP-2)
Cc1cc(C)n(CCCC(=O)O)n1	none
O=C(Nc1ccc(S(=O)(=O)NC2CCCCC2)cc1)c1ccc(Br)o1	miR-122 sensor 128
C[C@H](CO)N1C[C@H](C)[C@@H](CN(C)C(=O)c2ccncc2)OCCCC[C@H](C)Oc2ccc(NC(=O)Cc3ccccc3)cc2C1=O	Cneo AK release 102 (no result: CAL PDZ FP-1, CAL PDZ FP-2)
COc1ccc(CN(C)C[C@@H]2OCCCC[C@H](C)Oc3ccc(NS(=O)(=O)c4ccccc4)cc3C(=O)N([C@@H](C)CO)C[C@@H]2C)cc1	none (no result: CAL PDZ FP-1, CAL PDZ FP-2)
CO[C@@H]1CN(C)C(=O)c2ccc(NC(=O)Nc3cc(F)ccc3F)cc2OC[C@H](C)N(C)C[C@@H]1C	none (no result: CAL PDZ FP-1, miR-122 sensor, CAL PDZ FP-2)
CCOc1ccc(NC(=O)c2ccc(N3CC4CC(C3)c3cccc(=O)n3C4)c(NC(=O)CCN3CCOCC3)c2)cc1 (stereo unspecified)	none
N#CC1C(=O)NC(=O)CC12CCCCC2 (stereo unspecified)	CAL PDZ FP-1 80
C[C@H]1CCCCO[C@H](CN(C)C(=O)c2ccncc2)[C@@H](C)CN([C@@H](C)CO)C(=O)c2cc(NC(=O)Cc3ccccc3)ccc2O1	Cneo AK release 113 (no result: CAL PDZ FP-1, CAL PDZ FP-2)
CCNC(=O)C[C@H]1CC[C@@H]2[C@H](COC[C@@H](O)CN2C(=O)Nc2cccc(OC)c2)O1	none (no result: CAL PDZ FP-1, CAL PDZ FP-2)
CN(C)CCCNC(=O)c1ccc(-c2cc3nc(NCc4cccnc4)n(C)c(=O)c3s2)cc1	none (no result: CAL PDZ FP-1, CAL PDZ FP-2)

Screening data from PubChem BioAssay.
